pIC50: −log10 of the molar value. Active and inactive are the calls of the source. The calls are words filed in the database; no cut-off is given here.
Experiments:
[1] = tested on: MGC-803; assay: Induction of cell cycle arrest in human MGC-803 cells assessed as accumulation of cells at G0/G1 phase at 50 uM incubated for 24 hrs by PI staining based flow cytometry (Rvb=59.09%); assay type: functional
[2] = tested on: U-251; assay: Antiproliferative activity against human U-251 cells incubated for 48 hrs by MTT assay; assay type: functional, cell-based; conditions: U-251, 48 h
Method in brief: (§1)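 Monolayer cells in DMEM with 10% FBS, penicillin and streptomycin, 37°C, 5% CO2. Exponentially growing cells were seeded in 96-well plates and exposed to compound for 48 h. MTT was then added for 4 h at 37°C. Medium was removed, formazan dissolved in DMSO, and OD read at 490 nm. Each plate had five replicate wells, and assays were repeated three times per line.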

[3] = tested on: T-24; assay: Antiproliferative activity against human T24 cells incubated for 48 hrs by MTT assay; assay type: functional, cell-based; conditions: T-24, 48 h; method in brief: as §1
[4] = tested on: MDA-MB-231; assay: Antiproliferative activity against human MDA-MB-231 cells incubated for 48 hrs by MTT assay; assay type: functional, cell-based; conditions: MDA-MB-231, 48 h; method in brief: as §1
[5] = tested on: A549; assay: Antiproliferative activity against human A549 cells incubated for 48 hrs by MTT assay; assay type: functional, cell-based; conditions: A549, 48 h; method in brief: as §1
[6] = tested on: HCT-116; assay: Antiproliferative activity against human HCT-116 cells incubated for 48 hrs by MTT assay; assay type: functional, cell-based; conditions: HCT-116, 48 h; method in brief: as §1
[7] = Cytotoxicity against HK-2 cells incubated for 48 hrs by MTT assay; assay type: toxicity, cell-based; conditions: human; method in brief: as §1
[8] = Cytotoxicity against HUVEC cells incubated for 48 hrs by MTT assay; assay type: toxicity, cell-based; conditions: human; method in brief: as §1
[9] = tested on: MGC-803; assay: Effect on FACL4 protein expression in human MGC-803 cells at 25 to 50 uM incubated for 24 hrs by Western blot analysis; assay type: functional, cell-based; conditions: dose 25-50 µM
Method in brief: (§2)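 MGC-803 cells treated 25 or 50 μM for 24 h, lysed in ice-cold 1% SDS/Tris-HCl pH 7.5 buffer with EDTA, NaCl and protease inhibitors, spun 12,000g 18 min. Protein quantified by BCA; 40–50 μg resolved on 10% SDS-PAGE, transferred to PVDF, milk-blocked 2 h, primary antibody overnight, HRP secondary 1 h at RT. ECL detection with densitometry.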

[10] = Metabolic stability in male CD-1 mouse liver microsomes assessed as half life at 2 uM incubated for 60 min in the presence of NADPH by LC-MS/MS analysis; assay type: ADME, Microsome
Method in brief: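 Male CD-1 mouse liver microsomes at 0.5 mg/mL final in 100 mM phosphate buffer, pH 7.4. Mixture was preincubated with 1 mM NADPH (PBS only for the negative control) for 10 min at 37°C. Reaction was started with test compound at 2 µM final. Aliquots were taken at 0.5, 15, 30, 45 and 60 min into cold methanol with internal standard, centrifuged, and the supernatant analysed by LC-MS/MS.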

[11] = tested on: MGC-803; assay: Induction of ferroptosis in human MGC-803 cells assessed as reduction of GPX4 protein expression level at 25 to 50 uM incubated for 24 hrs by Western blot analysis; assay type: functional, cell-based; conditions: dose 25-50 µM; method in brief: as §2
[12] = tested on: MGC-803; assay: Antitumor activity against human MGC-803 cells xenografted in nude mouse assessed as tumor inhibition ratio at 48 mg/kg, ip administered once every two days for 21 days relative to control; assay type: functional; conditions: MGC-803, 504 h, time 21 day
Method in brief: (§3)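 1×10^6 tumor cells injected s.c. into the right flank of nude mice. At mean tumor volume 60–80 mm³, animals randomized to vehicle or treatment groups (n = 6). Compound in 5% v/v DMSO/saline given i.p. every 2 days. Tumor size and weight recorded; volume = lw²/2 from length and width. Body weight tracked as the systemic toxicity index.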

[13] = Toxicity in nude mouse xenografted with human MGC-803 cells assessed as pathological changes in heart at 12 to 48 mg/kg, ip administered once every two days for 21 days by H and E staining based analysis; assay type: organism-based; conditions: in vivo, 504 h, dose 12-48 mg/kg, time 21 day
Method in brief: (§4)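 Nude mice carrying s.c. xenografts (1×10^6 cells, right flank) randomized at 60–80 mm³ (n = 6), dosed i.p. every 2 days in 5% v/v DMSO/saline. Major organs examined by H&E staining at 200× magnification.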

[14] = Toxicity in nude mouse xenografted with human MGC-803 cells assessed as pathological changes in liver at 12 to 48 mg/kg, ip administered once every two days for 21 days by H and E staining based analysis; assay type: organism-based; conditions: in vivo, 504 h, dose 12-48 mg/kg, time 21 day; method in brief: as §4
[15] = Toxicity in nude mouse xenografted with human MGC-803 cells assessed as pathological changes in lungs at 12 to 48 mg/kg, ip administered once every two days for 21 days by H and E staining based analysis; assay type: organism-based; conditions: in vivo, 504 h, dose 12-48 mg/kg, time 21 day; method in brief: as §4
[16] = tested on: U-251; assay: Antitumor activity against human U-251 cells xenografted in nude mouse assessed as tumor inhibition ratio at 48 mg/kg, ip administered once every two days for 21 days relative to control; assay type: functional; conditions: U-251, 504 h, time 21 day; method in brief: as §3
[17] = tested on: MGC-803; assay: Induction of DNA damage in human MGC-803 cells assessed as appearance of long DNA tails at 25 to 100 uM incubated for 24 hrs by comet assay; assay type: functional, cell-based; conditions: dose 25-100 µM
Method in brief: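 MGC-803 cells exposed 25, 50 or 100 μM for 24 h, mixed 1:8 with low-melt agarose on comet slides, held 1 day at 4°C in dark, lysed 2 h at 4°C. Alkaline unwinding (1 mM EDTA, 300 mM NaOH, pH >13) 45 min at 4°C; electrophoresis in 1 mM EDTA/200 mM NaOH at 25 V, 30 min. Washed in Tris-HCl pH 7.5, PI-stained, imaged by fluorescence microscopy.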

[18] = tested on: MGC-803; assay: Induction of DNA damage in human MGC-803 cells assessed as increase in phosphorylated H2AX protein level at Ser139 residue at 25 to 50 uM incubated for 24 hrs by Western blot analysis; assay type: functional, cell-based; conditions: dose 25-50 µM; method in brief: as §2
[19] = tested on: MGC-803; assay: Induction of cell cycle arrest in human MGC-803 cells assessed as accumulation of cells at G0/G1 phase at 25 uM incubated for 24 hrs by PI staining based flow cytometry (Rvb=59.09%); assay type: functional
[20] = tested on: MGC-803; assay: Induction of cell cycle arrest in human MGC-803 cells assessed as accumulation of cells at S phase at 50 uM incubated for 24 hrs by PI staining based flow cytometry (Rvb=28.00%); assay type: functional
[21] = tested on: MGC-803; assay: Induction of cell cycle arrest in human MGC-803 cells assessed as accumulation of cells at G0/G1 phase at 100 uM incubated for 24 hrs by PI staining based flow cytometry (Rvb=59.09%); assay type: functional
[22] = tested on: MGC-803; assay: Induction of cell cycle arrest in human MGC-803 cells assessed as accumulation of cells at S phase at 100 uM incubated for 24 hrs by PI staining based flow cytometry (Rvb=28.00%); assay type: functional
[23] = tested on: MGC-803; assay: Induction of ferroptosis in human MGC-803 cells assessed as appearance of smaller mitochondria at 5 uM incubated for 24 hrs by TEM analysis; assay type: functional, cell-based
Method in brief: (§5)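 Cell samples prefixed in 3% glutaraldehyde, postfixed in 1% osmium tetroxide, dehydrated through graded acetone (30–100%), embedded in Epon812, cut into 60–90 nm ultrathin sections on copper grids, stained with uranyl acetate 10–15 min and lead citrate 1–2 min at room temperature, examined by TEM.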

[24] = tested on: MGC-803; assay: Induction of ferroptosis in human MGC-803 cells assessed as reduction in mitochondrial cristae at 5 uM incubated for 24 hrs by TEM analysis; assay type: functional, cell-based; method in brief: as §5
[25] = tested on: MGC-803; assay: Induction of apoptosis in human MGC-803 cells; assay type: functional, cell-based

pIC50 [2]: < 4.30
pIC50 [4]: < 4.30
pIC50 [5]: < 4.30
pIC50 [6]: < 4.30
half-life at 2 µM [10]: 36.6 min
Structure (SMILES): CN(C)CCN1C(=O)c2cccc3c(N4CCN(C(=O)CCOCCOCCOCCOCCNC(=O)CCCCC5SCC6NC(=O)NC65)CC4)ccc(c23)C1=O (stereo not given)
Activity [1]: 33.17%
pIC50 [3]: < 4.30
IC50 at 48 h [7]: > 50 µM
IC50 at 48 h [8]: > 50 µM
Activity [9]: inactive
Activity [11]: Active
inhibition in vivo at 48 mg/kg [12]: 65.5%
Activity [13]: Non-Toxic
Activity [14]: Non-Toxic
Activity [15]: Non-Toxic
inhibition in vivo at 48 mg/kg [16]: 76.2%
Activity [17]: Active
Activity [18]: Active
Activity [19]: 53.99%
Activity [20]: 40.58%
Activity [21]: 39.71%
Activity [22]: 41.72%
Activity [23]: Active
Activity [24]: Active
Activity [25]: inactive
